# Data reported in ChEMBL document CHEMBL4334489, “Asperpyridone A: An Unusual Pyridone Alkaloid Exerts Hypoglycemic Activity through the Insulin Signaling Pathway” (J Nat Prod, 2019).
# Calls of active or inactive are those of the source. The calls are words filed in the database; no cut-off is given here.
# Experiments:
# [1] = tested on: HepG2; assay: Effect on 2-NBDG uptake in insulin-resistant human HepG2 cells at 750 uM pretreated with insulin for 24 hrs followed by compound addition incubated for 24 hrs and subsequent 2-NBDG measured after 30 mins by propidium iodide staining based flow cytometry analysis (reference value: 65.4 %); format: functional
# [2] = tested on: HepG2; assay: Effect on 2-NBDG uptake in insulin-resistant human HepG2 cells at 50 uM pretreated with insulin for 24 hrs followed by compound addition incubated for 24 hrs and subsequent 2-NBDG measured after 30 mins by propidium iodide staining based flow cytometry analysis (reference value: 65.4 %); format: functional
# [3] = tested on: HepG2; assay: Effect on 2-NBDG uptake in insulin-resistant human HepG2 cells at 500 uM pretreated with insulin for 24 hrs followed by compound addition incubated for 24 hrs and subsequent 2-NBDG measured after 30 mins by propidium iodide staining based flow cytometry analysis (reference value: 65.4 %); format: functional
# [4] = tested on: HepG2; assay: Effect on 2-NBDG uptake in insulin-resistant human HepG2 cells at 1000 uM pretreated with insulin for 24 hrs followed by compound addition incubated for 24 hrs and subsequent 2-NBDG measured after 30 mins by propidium iodide staining based flow cytometry analysis analysis (reference value: 65.4 %); format: functional
# [5] = tested on: ASPC1; assay: Cytotoxicity against human AsPC1 cells; format: cell-based
# [6] = tested on: HepG2; assay: Effect on 2-NBDG uptake in insulin-resistant human HepG2 cells at 10 uM pretreated with insulin for 24 hrs followed by compound addition incubated for 24 hrs and subsequent 2-NBDG measured after 30 mins by propidium iodide staining based flow cytometry analysis (reference value: 33.4 %); format: functional
# [7] = tested on: CT26; assay: Cytotoxicity against mouse CT26 cells; format: cell-based
# [8] = tested on: HepG2; assay: Effect on 2-NBDG uptake in insulin-resistant human HepG2 cells at 1 uM pretreated with insulin for 24 hrs followed by compound addition incubated for 24 hrs and subsequent 2-NBDG measured after 30 mins by propidium iodide staining based flow cytometry analysis (reference value: 33.4 %); format: functional
# [9] = tested on: HepG2; assay: Increase in FGF21 gene expression in insulin-resistant human HepG2 cells at 10 uM using SYBR-green based qRT-PCR analysis; format: functional, cell-based
# Method in brief: (§1)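 HepG2 cells were made insulin-resistant with 0.1 units/mL insulin in serum-free DMEM for 24 h, then treated with compound at several doses (5–25 μM range) against a 1% DMSO vehicle control. Transcript levels of the target genes were quantified by qRT-PCR.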
# [10] = tested on: HepG2; assay: Effect on 2-NBDG uptake in insulin-resistant human HepG2 cells at 0.2 uM pretreated with insulin for 24 hrs followed by compound addition incubated for 24 hrs and subsequent 2-NBDG measured after 30 mins by propidium iodide staining based flow cytometry analysis (reference value: 33.4 %); format: functional
# [11] = tested on: HepG2; assay: Cytotoxicity against human HepG2 cells; format: cell-based
# [12] = tested on: HepG2; assay: Effect on 2-NBDG uptake in insulin-resistant human HepG2 cells at 25 uM pretreated with insulin for 24 hrs followed by compound addition incubated for 24 hrs and subsequent 2-NBDG measured after 30 mins by propidium iodide staining based flow cytometry analysis (reference value: 33.4 %); format: functional
# [13] = tested on: Panc02; assay: Cytotoxicity against mouse Panc02 cells; format: cell-based
# [14] = tested on: BXPC-3; assay: Cytotoxicity against human BxPC3 cells; format: cell-based
# [15] = tested on: HepG2; assay: Antidiabetic activity in human HepG2 cells assessed as increase in glucose consumption at 50 uM by glucose oxidase method; format: functional, cell-based
# Method in brief: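 HepG2 cells grown in DMEM with 10% FBS and 1% penicillin/streptomycin at 37 °C under 5% CO2. Cells were treated with 50 μM test compound or 0.1% DMSO vehicle. Glucose remaining in the culture supernatant was measured with a glucose oxidase–peroxidase kit.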
# [16] = tested on: HepG2; assay: Increase in PCK2 gene expression in insulin-resistant human HepG2 cells at 10 uM using SYBR-green based qRT-PCR analysis; format: functional, cell-based
# [17] = tested on: HepG2; assay: Increase in FGF21 gene expression in insulin-resistant human HepG2 cells using SYBR-green based qRT-PCR analysis; format: functional, cell-based; method in brief: as §1
structure (smiles),measurement,setting,value
CN(C)C(=N)NC(=N)N [METFORMIN],Activity,[1],46.1%
same,Activity,[2],31.9%
same,Activity,[3],42.5%
same,Activity,[4],45.6%
COn1ccc2c(c1=O)[C@H]1[C@@H](C[C@H](C)C[C@@H]1C)[C@H](C)O2,Activity,[5],Non-Toxic
same,Activity,[6],53.6%
same,Activity,[7],Non-Toxic
same,Activity,[8],47.5%
same,Activity,[9],Active
same,Activity,[10],45.1%
same,Activity,[11],Non-Toxic
same,Activity,[12],46.9%
same,Activity,[13],Non-Toxic
same,Activity,[14],Non-Toxic
same,Activity,[15],Active
same,Activity,[16],Active
same,Activity,[17],Dose-dependent effect
